Measured values reported in article PMC3425077 (Indian Journal of Pharmaceutical Sciences, 2011).

How the values were obtained:
Type in all cases: in vivo
[1] = tested on: radiant heat induced rat tail flick; test: Radiant heat induced rat tail flick method; conditions: dose mg/Kg b.w.: Std (Aspirin) 200, 4a-4d 100, 4e 200, 4f 75
Method in brief: (§1)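 Animals given test compound or standard were compared with a control group of animals. Significance of the differences between treatment and control was assessed by Student's t test.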

[2] = tested on: carrageenan induced rat paw edema; test: Carrageenan induced rat paw edema method; conditions: dose mg/Kg b.w.: Std (Aspirin) 200, 4a-4d 100, 4e 200, 4f 75
Method in brief: as §1

ulcers = test: Ulcerogenic activity, arbitrary scoring of ulcer severity; conditions: dose mg/Kg b.w.: Std (Aspirin) 200, 4a-4d 100, 4e 200, 4f 75
adrenal gland weight = test: Adrenal weight change method; conditions: suppression of adrenal gland weight; dose mg/Kg b.w.: Std (Aspirin) 200, 4a-4d 100, 4e 200, 4f 75
Method in brief: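 Adrenal weight change was one of the anti-inflammatory methods. Treated groups were compared with a control group of animals by Student's t test and marked significant or non-significant.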

Question: What does the source list for `CC(=O)Oc1ccccc1C(=O)O` [Aspirin]?
Answer: Analgesic activity percent protection Rat tail flicK method [1]: 49.39%; Antiinflammatory activity Percentage inhibition Carrageenan method 1 h ([2]; after 1 h): 54.84%; Antiinflammatory activity Percentage inhibition Carrageenan method 3 h ([2]; after 3 h): 55.05%; Antiinflammatory activity Percentage inhibition Carrageenan method 5 h ([2]; after 5 h): 73.81%; Ulcer index (ulcers): 43.33; Antiinflammatory activity Percentage inhibition Adrenal weight method (adrenal gland weight): 50.13%
